High-throughput results as filed in PubChem.
Rows were chosen to be rich in hits. Some 29% of all compounds tested hit in one or more screens of this group.
tolC growth inh = blocks growth of E. coli BW25113 tolC mutant; OD615; growth inhibition, % at 10 µM (by protocol); actives 2.2% (n = 65,000); AID 573;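 active = growth inhibition at or above a cutoff equal to the mean over every tested compound plus 3 SD, cut at about 60% in these data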;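 also: growth measured after 20 h incubation at 37 °C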
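test system = E. coli BW25113 ΔtolC::kan bacteria | medium = LB with kanamycin 50 µg/mL | signal = OD at 615 nm | schedule = 37 °C, 20 h exposure | evaluation = % inhibition of E. coli growth | compound dosing = one dose of 10 µM final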
CYP2C9 act = increases human cytochrome P450 2C9 activity; P11712; recombinant CYP2C9, luciferin-H conversion, luminescence; hits give high values; factor 1 = untreated enzyme, 0 = blocked; activation factor at 5 µM; actives 1.4% (n = 96,000); AID 1024;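 active = activation factor of 2 or more for CYP2C9 at a 5 µM dose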;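 also: 0 = sulfaphenazole-blocked wells and 1 = vehicle-only wells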
CYP2C9 inhib = blocks human cytochrome P450 2C9; CYP2C9 Supersomes, luciferin-H conversion, luminescence; inhibition, % at 5 µM; actives 20% (n = 96,000);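 active = blocking of liver enzyme CYP2C9 beyond about 50% at 5 µM, limit read from the data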
CYP2C19 activ = cytochrome P450 2C19 (human) activation. activation factor at 5 µM. recombinant CYP2C19, luciferin-H EGE luminescence; hits give high values; 0 = fully inhibited enzyme, 1 = untreated enzyme. P33261. 96,000 tested, under 10 active;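 active = activation factor of at least 2 at 5 µM in the primary screen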;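 also: 0 = wells with 2.5 mM tranylcypromine and 1 = vehicle-only wells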
Target sequence (P33261 whole entry, looked up): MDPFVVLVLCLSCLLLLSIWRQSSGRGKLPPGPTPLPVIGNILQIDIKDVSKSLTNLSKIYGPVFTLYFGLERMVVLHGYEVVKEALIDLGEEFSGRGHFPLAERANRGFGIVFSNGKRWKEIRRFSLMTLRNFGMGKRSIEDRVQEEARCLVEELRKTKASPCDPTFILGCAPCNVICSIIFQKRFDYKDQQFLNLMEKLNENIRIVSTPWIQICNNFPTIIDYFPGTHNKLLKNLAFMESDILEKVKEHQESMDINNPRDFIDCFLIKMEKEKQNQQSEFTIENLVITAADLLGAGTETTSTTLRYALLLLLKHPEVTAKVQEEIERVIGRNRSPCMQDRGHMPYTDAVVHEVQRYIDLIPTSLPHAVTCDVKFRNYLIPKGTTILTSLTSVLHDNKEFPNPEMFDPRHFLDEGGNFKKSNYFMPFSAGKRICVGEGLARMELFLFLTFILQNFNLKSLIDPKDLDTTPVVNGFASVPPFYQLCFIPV
CYP2C19 inh = human CYP2C19 inhibition | P33261 | CYP2C19 Supersomes, luciferin-H EGE luminescence, 30 min | inhibition, % at 5 µM | actives 21% (n = 96,000);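 active = CYP2C19 inhibition above a set limit at 5 µM in the primary screen, cut at about 50% in these data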;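 also: plate controls were negative control wells for no effect and 2.5 mM tranylcypromine positive control for full effect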
Ecoli WT expand = growth inhibitors of E. coli BW25113 wild type; OD600 absorbance; growth inhibition, % at 100 µM; actives 0.15% (n = 98,000);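 active = growth inhibition above about 50% at one test dose, limit read from the data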;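 also: growth measured after 20 h incubation at 37 °C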
* hit, by the source's call; · = no result shown.

SMILES	tolC growth inh	CYP2C9 act	CYP2C9 inhib	CYP2C19 activ	CYP2C19 inh	Ecoli WT expand
COC(=O)c1cc2c([nH]c3ccccc32)c(C)n1	7	1	-3	0.4	62*	4
COc1ccccc1OCC(=O)NCc1ccco1	-24	1	0	0.8	17	-1
CCn1c(SCCOc2ccc(Cl)cc2)nnc1-c1cccs1	47	0.1	90*	0	96*	4
CCOC(=O)c1ccc(NC(=O)C(CC)CC)cc1	-5	0.9	10	0.5	55*	5
Clc1ccc(Cc2nn3c(Cn4nnc5ccccc54)nnc3s2)cc1	26	0.3	73*	0.5	48	-1
O=C(Nc1ccc(F)cc1)N1CCN(c2ccc3nnc(-c4ccc(F)cc4)n3n2)CC1	·	0.4	55*	0.5	50*	8
O=C(Nc1cccc(-c2cn3ccsc3n2)c1)c1ccccc1	22	0.2	85*	0.4	59*	-5
CN(CC(=O)NCCc1ccccc1)S(=O)(=O)c1cccs1	-10	0.6	37	0.4	58*	1
COCCn1c(SCC(=O)Nc2ccc(Cl)cn2)nc2ccccc21	·	1.2	-24	0.1	90*	0
CCOC(=O)C1=C(C)NC(SCC(N)=O)=C(C#N)C1c1cccs1 (stereo not drawn)	·	0.5	52*	0.5	52*	22
CCOC(=O)C1CCCN(C(=O)c2cccs2)C1 (stereo not drawn)	-6	0.8	18	0.6	39	1
FC(F)(F)c1cc(-c2ccco2)nc(-n2nnc3ccccc32)n1	-8	0.9	8	1.1	-12	2
COC(=O)c1cc(-c2ccc(Br)cc2)on1	-11	0.7	29	1	-3	2
COc1ccc2cc(CN(CC3CCCO3)S(=O)(=O)c3ccccc3Cl)c(=O)[nH]c2c1 (stereo not drawn)	·	0	99*	0.4	58*	2
COC(=O)c1ccc(C2Nc3ccc(/C(C)=N/NC(=O)C(OC)c4ccccc4)cc3C3C=CCC32)cc1 (stereo not drawn)	·	0.7	34	0.8	24	-3
CN(C)c1ccc(NC(=O)CN2CCN(S(=O)(=O)c3cc(Cl)ccc3Cl)CC2)cc1	10	1.5	-49	0.7	32	-19
Cc1cc(C)n(C2=NS(=O)(=O)c3ccccc32)n1	-26	1.2	-17	1.1	-6	-3
CC(C)C(c1nnnn1C1CCCCC1)N1CCc2ccccc2C1 (stereo not drawn)	10	0.9	8	1	5	2
O=C(NCCc1ccc(Cl)cc1)C1CCN(S(=O)(=O)N2CCCCC2)CC1	19	0.5	51*	0.7	31	-1
Cc1nnc(SC(C)C(=O)Nc2ccc3c(c2)OCCO3)s1 (stereo not drawn)	-1	0.8	20	0.9	8	-5
CC(=O)c1cccc(NS(=O)(=O)c2c(C)noc2C)c1	-10	0.6	41	0.6	38	1
COc1ccc(-c2nc(C)ncc2N=Nc2ccccc2)cc1	·	0.4	61*	0.9	13	-4
Cc1ccc(S(=O)(=O)N2CCC(C(=O)NCCCOC(C)C)CC2)cc1	·	1.3	-25	1	0	9
CCC(C)(C)n1nnnc1C(c1cc2ccc(OC)cc2[nH]c1=O)N1CCCCC1 (stereo not drawn)	·	0.8	19	1	-2	4
O=C(O)c1ccccc1S	-12	·	·	·	·	·
SMILES	tolC growth inh	CYP2C9 act	CYP2C9 inhib	CYP2C19 activ	CYP2C19 inh	Ecoli WT expand
Cc1cc(C(=O)O)c(C)n1-c1ccccc1	·	0.4	65*	0.8	22	2
COC(=O)c1cnn(C(=O)c2ccccc2Br)c1N	·	1	-3	0.6	37	0
CNS(=O)(=O)c1cccc(C(=O)OCC(=O)C23CC4CC(CC(C4)C2)C3)c1	·	1.7	-66	1.2	-18	-6
Cc1ccc(NC(=O)CSC2=C(C#N)C(c3ccc4c(c3)OCO4)C3=C(CCCC3=O)N2)c(C)c1 (stereo not drawn)	30	0.1	93*	0.1	88*	-11
Cc1ccc(S(=O)(=O)N2CCC(C(=O)OC(C)C(=O)NCc3ccc4c(c3)OCO4)CC2)cc1 (stereo not drawn)	-11	1.4	-44	0.3	73*	2
CCS(=O)(=O)NCCCCc1ccccc1	-11	0.8	19	0.4	60*	4
CC(=O)Cn1cnc2sc(-c3ccccc3)cc2c1=O	·	0.7	29	0.7	31	2
CC1=C(C(=O)OC2CCCCCC2)C(c2ccc(C)o2)C2=C(CCCC2=O)N1 (stereo not drawn)	100*	·	·	·	·	-7
OC(Cn1cncn1)(c1ccccc1)c1ccccc1	·	0.2	76*	0.5	51*	4
CCN(CC)C(=O)c1c2c(nc3ccccc13)-c1ccccc1CC2	·	0.4	65*	0.8	24	5
Cc1cccc(OCC(=O)N/N=C\c2cc3c(cc2[N+](=O)[O-])OCO3)c1C	·	0.5	48	0.8	19	-13
O=S(=O)(c1ccc(Cl)nc1)N1CCN(Cc2ccc3c(c2)OCO3)CC1	·	0.3	74*	0.4	63*	5
CC1(C)CC(=O)C2=C(C1)OC1=C(C(=O)CC(C)(C)C1)C2c1ccc(O)cc1O	11	2.5*	-147	0.8	20	-2
CCN(CC)CCNc1nc2c(c(=O)[nH]c(=O)n2C)n1CCOc1ccccc1	1	·	·	·	·	·
O=C(NCCN1CCOCC1)C1CCC(CNS(=O)(=O)c2ccc(Cl)cc2)CC1 (stereo not drawn)	·	1	0	0.9	11	1
Cc1ccc(NC(=O)CCC(=O)OC(C(=O)c2ccc(C)c(C)c2)c2ccccc2)c(C)c1 (stereo not drawn)	·	0.9	14	0.8	24	-7
Cc1cc(O)c(C(C[N+](=O)[O-])c2ccc(Cl)cc2)c(=O)o1 (stereo not drawn)	·	0.2	84*	0.5	47	2
CCc1c(C)nc2ncnn2c1N1CCCC(C(=O)NCCc2ccc(OC)cc2)C1 (stereo not drawn)	14	0.6	36	0.8	16	-6
CCOC(=O)N1CCN(c2ccc(C(=O)c3cccc(F)c3)cc2)CC1	19	0.2	82*	0.3	67*	-15
CCOC(=O)c1c(-c2ccc(C)s2)csc1NC(=O)c1cccs1	·	0.9	10	1.2	-17	-12
COc1ccc(N2CCN(CC(=O)N3CCC(C)CC3)CC2)cc1	-13	0.9	6	0.9	12	2
CCS(=O)(=O)NCc1csc(-c2ccccc2)n1	-14	1	0	0.3	70*	10
Cc1ccc(-c2[nH]c(=O)n3ccncc23)s1	-7	·	·	·	·	10
O=c1c2ccccc2nnn1CSc1nnc(-c2ccc3c(c2)OCO3)o1	-14	0.8	21	1	4	-8
